Data on 1 molecule can be found in ChEMBL document CHEMBL5036319, “Discovery of Novel Benzothiazepinones as Irreversible Covalent Glycogen Synthase Kinase 3β Inhibitors for the Treatment of Acute Promyelocytic Leukemia” (J Med Chem, 2021).

Activity calls are given as the source filed them. The rule behind the calls is not given here.

A short description of data set [1]: Cytotoxicity against HUVEC assessed as cell viability at 100 uM incubated for 24 hrs by CCK-8 assay relative to control. Format: cell-based. The conditions noted are these: human, read-out: Activity. The method, boiled down:
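HUVEC and LO2 normal cells were cultured in RPMI-1640 or DMEM with 10% FBS at 37 °C, 5% CO2, and seeded at 3 × 10^4 cells/well. They were exposed for 24 h to graded concentrations. CCK-8 incubation was 3 h at 37 °C, with A450 read and viability expressed versus untreated control. Three independent experiments, mean ± SEM.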
A general note: Tetrazolium assays rely on reduction of a dye to a coloured formazan, in cell work by metabolically active cells.

The nature of data set [2]: Induction in caspase-mediated apoptosis in human NB-4 cells assessed as early apoptotic cells at 12.5 uM incubated for 24 hrs by Annexin V-FITC/propidium iodide staining based flow cytometry analysis (reference value: 2.02%). Format: functional. (Flow cytometry measures light scatter and fluorescence of single cells or particles in a stream.)
A short description of data set [3]: Induction in caspase-mediated apoptosis in human NB-4 cells assessed as viable cells at 100 uM incubated for 24 hrs by Annexin V-FITC/propidium iodide staining based flow cytometry analysis (reference value: 96.6%). Format: functional. The note with it: read-out: Activity.
Data set [4] is described as follows: Induction in caspase-mediated apoptosis in human NB-4 cells assessed as early apoptotic cells at 100 uM incubated for 24 hrs by Annexin V-FITC/propidium iodide staining based flow cytometry analysis (reference value: 2.02%). The data set is classed as functional.
Data set [5] in a line: Induction in caspase-mediated apoptosis in human NB-4 cells assessed as late apoptotic cells at 100 uM incubated for 24 hrs by Annexin V-FITC/propidium iodide staining based flow cytometry analysis (reference value: 1.06%). Format: functional.
Data set [6] can be described thus: Induction in caspase-mediated apoptosis in human NB-4 cells assessed as viable cells at 50 uM incubated for 24 hrs in presence of Z-VAD-FMK by Annexin V-FITC/propidium iodide staining based flow cytometry analysis (reference value: 96.8%). The data set is classed as functional. The conditions noted are these: read-out: Activity.
A short description of data set [7]: Induction in caspase-mediated apoptosis in human NB-4 cells assessed as early apoptotic cells at 50 uM incubated for 24 hrs in presence of Z-VAD-FMK by Annexin V-FITC/propidium iodide staining based flow cytometry analysis (reference value: 1.84%). The data set is classed as functional.
A short description of data set [8]: Induction in caspase-mediated apoptosis in human NB-4 cells assessed as necrotic cells at 50 uM incubated for 24 hrs in presence of Z-VAD-FMK by Annexin V-FITC/propidium iodide staining based flow cytometry analysis (reference value: 0.167%). Format: functional.
Data set [9] in a line: Induction in caspase-mediated apoptosis in human NB-4 cells assessed as early apoptotic cells at 100 uM incubated for 24 hrs in presence of Z-VAD-FMK by Annexin V-FITC/propidium iodide staining based flow cytometry analysis (reference value: 1.84%). The data set is classed as functional.
Data set [10] in a line: Induction in caspase-mediated apoptosis in human NB-4 cells assessed as late apoptotic cells at 100 uM incubated for 24 hrs in presence of Z-VAD-FMK by Annexin V-FITC/propidium iodide staining based flow cytometry analysis (reference value: 1.15%). The data set is classed as functional.
The nature of data set [11]: Induction in caspase-mediated apoptosis in human NB-4 cells assessed as necrotic cells at 100 uM incubated for 24 hrs in presence of Z-VAD-FMK by Annexin V-FITC/propidium iodide staining based flow cytometry analysis (reference value: 0.167%). Format: functional.
Data set [12] is described as follows: Induction in caspase-mediated apoptosis in human NB4-DR1 cells assessed as viable cells at 12.5 uM incubated for 24 hrs by Annexin V-FITC/propidium iodide staining based flow cytometry analysis (reference value: 96.9%). The data set is classed as functional. The conditions noted are these: read-out: Activity.
A short description of data set [13]: Induction in caspase-mediated apoptosis in human NB4-DR1 cells assessed as early apoptotic cells at 50 uM incubated for 24 hrs by Annexin V-FITC/propidium iodide staining based flow cytometry analysis (reference value: 1.43%). The data set is classed as functional.
Data set [14] can be described thus: Induction in caspase-mediated apoptosis in human NB4-DR1 cells assessed as late apoptotic cells at 50 uM incubated for 24 hrs by Annexin V-FITC/propidium iodide staining based flow cytometry analysis (reference value: 1.47%). The data set is classed as functional.
Data set [15] is described as follows: Induction in caspase-mediated apoptosis in human NB4-DR1 cells assessed as viable cells at 12.5 uM incubated for 24 hrs in presence of Z-VAD-FMK by Annexin V-FITC/propidium iodide staining based flow cytometry analysis (reference value: 96.4%). The data set is classed as functional. The conditions noted are these: read-out: Activity.
Data set [16] can be described thus: Induction in caspase-mediated apoptosis in human NB4-DR1 cells assessed as viable cells at 25 uM incubated for 24 hrs in presence of Z-VAD-FMK by Annexin V-FITC/propidium iodide staining based flow cytometry analysis (reference value: 96.4%). The data set is classed as functional. The note with it: read-out: Activity.
Data set [17] can be described thus: Induction in caspase-mediated apoptosis in human NB4-DR1 cells assessed as late apoptotic cells at 25 uM incubated for 24 hrs in presence of Z-VAD-FMK by Annexin V-FITC/propidium iodide staining based flow cytometry analysis (reference value: 2.54%). The data set is classed as functional.
Data set [18] can be described thus: Induction in caspase-mediated apoptosis in human NB4-DR1 cells assessed as early apoptosis cells at 50 uM incubated for 24 hrs in presence of Z-VAD-FMK by Annexin V-FITC/propidium iodide staining based flow cytometry analysis (reference value: 0.875%). The data set is classed as functional.
Data set [19] is described as follows: Induction in caspase-mediated apoptosis in human NB4-DR1 cells assessed as late apoptotic cells at 50 uM incubated for 24 hrs in presence of Z-VAD-FMK by Annexin V-FITC/propidium iodide staining based flow cytometry analysis (reference value: 2.54%). Format: functional.
Data set [20] is described as follows: Induction in caspase-mediated apoptosis in human NB4-DR1 cells assessed as late apoptotic cells at 100 uM incubated for 24 hrs in presence of Z-VAD-FMK by Annexin V-FITC/propidium iodide staining based flow cytometry analysis (reference value: 2.54%). The data set is classed as functional.
Data set [21] in a line: AUClast in ICR mouse at 15 mg/kg, ip administered as single dose measured upto 8 hrs by LC-MS/MS analysis. More on the design: route intraperitoneal, dose 15 mg/kg, time <=8. The data set is classed as ADME, organism-based. The conditions noted are these: in vivo. The method, boiled down: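 Male ICR mice (30 g) given a single i.p. bolus of 15 mg/kg in corn oil. Blood taken by orbital collection into K3EDTA tubes at 0.08, 0.17, 0.5, 1, 2, 4 and 8 h, three animals per time point, giving a composite profile. Plasma proteins were precipitated with acetonitrile and analysed by LC-MS/MS. Parameters were derived by non-compartmental analysis.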

The test system of the next data set is NB-4. Kind of data set: Antitumor activity against human NB-4 cells xenografted in BALB/c nude mouse assessed as reduction in tumor mass at 15 mg/kg/day, ip administered for 2 weeks. The data set is classed as functional, organism-based. The method, boiled down: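 Female Balb/c nude mice, 4 weeks old, received 2 × 10^6 NB4 cells s.c. in the right flank. Once tumours reached about 0.5 cm diameter, mice were randomised to corn-oil vehicle or drug in corn oil (n = 5). Dosing was 15 mg/kg/d i.p. once daily for 2 weeks. Caliper volume (length × width²)/2 was taken every other day, and tumours were excised and weighed at the end.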
In general terms: In xenograft studies the graft and the host belong to different species.

In data set [22] the target is Glycogen synthase kinase-3 beta (Homo sapiens, UniProt P49841). Briefly: Binding affinity to recombinant human GSK-3beta assessed as covalent bond formation between compound and enzyme by measuring mass changes by […] analysis. The method, boiled down: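 Human recombinant GSK-3β (10 μM stock in 50 mM HEPES, 1 mM EDTA, 2 mM EGTA, 15 mM Mg(OAc)2) was incubated with compound in DMSO (1.6 μL of 500 μM into 14.4 μL) at 30 °C with shaking for 30 min. Intact protein was run on C4 LC over a 5–100% acetonitrile/0.1% formic acid gradient into positive-ion Q-TOF MS, and mass shift was read.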
Glycogen synthase kinase-3 beta, sequence (P49841 whole entry, looked up): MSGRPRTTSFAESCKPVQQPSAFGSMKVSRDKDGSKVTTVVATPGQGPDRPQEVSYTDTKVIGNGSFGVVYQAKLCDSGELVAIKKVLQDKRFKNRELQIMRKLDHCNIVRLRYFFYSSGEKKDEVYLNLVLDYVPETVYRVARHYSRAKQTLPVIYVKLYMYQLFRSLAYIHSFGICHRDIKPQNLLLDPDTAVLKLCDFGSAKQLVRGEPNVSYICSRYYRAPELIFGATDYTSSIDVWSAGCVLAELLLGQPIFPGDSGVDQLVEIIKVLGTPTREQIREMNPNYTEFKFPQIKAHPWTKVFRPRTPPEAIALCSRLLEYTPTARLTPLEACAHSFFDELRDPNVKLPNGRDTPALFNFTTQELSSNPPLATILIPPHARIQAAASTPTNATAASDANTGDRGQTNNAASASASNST

Regarding `C=CC(=O)N1C(=O)CC(c2ccc(F)cc2)Sc2ccccc21` (stereo not drawn), the viability at 24 h, 100 µM in [1] is greater than 70%. Moreover, the Activity in data set [2] is 8.87%; in data set [4], 4.21%; in [5], 85.5%; in [7], 8.18%; in data set [8] it was 1.52%; in data set [9], 5.35%. Moreover, the Activity in data set [10] is given as 19.6%; in data set [11] it was 2.88%; in data set [13], 1.92%; in data set [14], 16.1%; in [17], 5.45%; in data set [18] it was 1.12%. Besides, the Activity came to 7.04% in data set [19] and 14.2% in data set [20]. In data set [3], the viability at 100 µM turned out to be 5.94%. In [6], the viability at 50 µM is 78.6%. The viability at 12.5 µM came out at 92.2% in [12] and 96.1% in [15]. Moreover, in data set [16], the viability at 25 µM was 93%. The molecule also showed an AUC(0-t) at 8 h in data set [21] of 3500 ng·h/mL. The outcome (in the data set on NB-4; in [22]) was Active.

Usually AUC(0-t) stands for the area under the concentration-time curve up to a stated or last time point. The low end stands for less exposure, the high end for more exposure.
